Screening results deposited in PubChem by The Scripps Research Institute Molecular Screening Center.
A selection: hits, their analogues and other compounds. The true share with any hit is near 2%.
M1 PAM – positive allosteric modulators of human M1 muscarinic receptor. CHO-K1 hM1, Fluo-8 calcium fluorescence, ACh EC20; 0% = ACh EC20, 100% = maximal ACh. AID 588819. activation, % at 3 µM. P11229. hit rate 0.088% among 360,000; in the data active = activation above about 19%, passing the limit was not always enough
CHRM1 antagonist – human CHRM1 antagonism. P11229. CHO-K1 hM1, Fluo-8 calcium fluorescence, ACh EC80 antagonist. inhibition, % at 3 µM. hit rate 1.3% among 360,000;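 active = percent inhibition above its own plate's cutoff, namely the mean of that plate's compound wells plus 3 SD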;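 note: peak over basal fluorescence ratio during 140 s after agonist addition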
M5 PAM – positive allosteric modulators of human muscarinic M5 receptor | CHO-K1 hM5, Fluo-8 calcium, ACh EC20 PAM; 0% = ACh EC20, 100% = ACh EC100 | P08912 | activation, % at 3 µM | hit rate 0.3% among 360,000;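 active = activation above the run cutoff, the mean activation of all test compounds plus 3 SD, cut at about 18% in these data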
Target sequence (P08912 whole entry, looked up): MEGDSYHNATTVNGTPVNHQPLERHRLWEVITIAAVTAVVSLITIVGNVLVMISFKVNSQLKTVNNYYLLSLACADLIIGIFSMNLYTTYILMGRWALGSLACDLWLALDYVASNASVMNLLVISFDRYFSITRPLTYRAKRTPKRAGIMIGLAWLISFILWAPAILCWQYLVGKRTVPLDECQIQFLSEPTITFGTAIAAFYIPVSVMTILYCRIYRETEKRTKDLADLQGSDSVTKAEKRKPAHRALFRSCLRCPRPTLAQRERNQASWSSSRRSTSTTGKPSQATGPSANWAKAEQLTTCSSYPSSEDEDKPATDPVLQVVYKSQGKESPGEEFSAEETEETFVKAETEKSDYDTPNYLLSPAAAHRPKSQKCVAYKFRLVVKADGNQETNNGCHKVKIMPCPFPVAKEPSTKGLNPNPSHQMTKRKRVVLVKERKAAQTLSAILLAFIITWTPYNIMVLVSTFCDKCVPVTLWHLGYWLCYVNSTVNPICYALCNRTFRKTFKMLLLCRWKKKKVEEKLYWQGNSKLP
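Probe or stimulus: acetylcholine, EC20 level; Assay system: human M5 receptor in CHO-K1 cells; Schedule: compound preincubation 140 s before EC20 acetylcholine addition; Technique: intracellular calcium via Fluo-8 fluorescence; Dosing: single-point, 3 µM nominal; Read-out basis: percent activation from peak-over-basal fluorescence ratio, scaled EC20-to-EC100 acetylcholine; Repeats: one well per compound, no replicates.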
M1 ag – agonists of human M1 muscarinic receptor | activation, % at 3 µM | hit rate 0.33% among 360,000 | CHO-K1 hM1, Fluo-8 calcium fluorescence, agonist mode; 0% DMSO, 100% acetylcholine EC100 | AID 588814 | P11229;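 active = activation above the run's mean compound activation plus 3 SD, cut at about 16% in these data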;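 note: peak over basal fluorescence ratio within a 140 s kinetic read after compound addition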
M5 ag – CHRM5 agonism in calcium assay; P08912; CHO-K1 hM5 cells, Fluo-8 calcium fluorescence; 0% DMSO wells, 100% maximal acetylcholine response; activation, % at 3 µM; hit rate 0.19% among 360,000; AID 624037;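 active = activation above the run's mean over test compounds plus 3 SD, cut at about 23% in these data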;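 note: signal is peak over basal fluorescence ratio across the kinetic read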
M5 antag – blocks acetylcholine activation of human M5 receptor; P08912; CHO-hM5 cells, Fluo-8 calcium fluorescence, ACh EC80; inhibition, % at 3 µM; hit rate 0.59% among 360,000;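 active = inhibition above a per-plate cutoff, the mean of that plate's test compounds plus 3 SD, cut at about 27% in these data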
Each line names hits and unclear results; the compound was inactive in the other large screens.

COc1cc(C(=O)N2CCCC(c3cc(C(=O)NCc4ccccc4)no3)C2)cc(OC)c1C (centres undefined)	none
O=C(NC(NC(=S)Nc1cccc(Cl)c1)C(Cl)(Cl)Cl)OCc1ccccc1 (centres undefined)	M5 antag 27
O=C(NCCCn1ccnc1)c1sc2cc([N+](=O)[O-])ccc2c1Cl	none
CCN1CCN(CCC(=O)Nc2ccc(Br)c(C)c2)CC1	M5 PAM 20
Nc1c(Cl)cc(C(=O)NC2CC2)cc1Cl	none
COc1ccccc1CNC(=O)Nc1nc(C(N)Cc2ccc(Cl)cc2)cs1 (centres undefined)	none
Cc1ccc(-c2[nH]ncc2/C=N/n2c(COc3ccccc3)nc3ccccc3c2=O)cc1	CHRM1 antagonist 29
COc1ccccc1CCNCc1ccc(OC)c(OCc2ccccc2)c1	CHRM1 antagonist 33.9
COC(=O)/C=C1\OCc2cc(C)ccc21	none (no result: M1 PAM, CHRM1 antagonist, M1 ag)
CN(Cc1nccn1C)C(=O)c1ccc2nc(Cc3ccccc3F)oc2c1	CHRM1 antagonist 48.0
Cc1ccnc2nc(C(=O)OCC(=O)NC3CCCC(C)C3C)nn12 (centres undefined)	M1 PAM 30
Fc1ccc(Nc2nnc(C(F)(F)F)s2)cc1Cl	CHRM1 antagonist 37, M5 antag 32
CSc1ccccc1C(=O)OCC(=O)NC1CC1	none
CC(C)=CC(=O)O[C@@H]1Cc2c(ccc3ccc(=O)oc23)OC1(C)C	M5 PAM 25.4
COc1ccc(NC(=O)C2CCN(S(C)(=O)=O)CC2)c(OC)c1	none
COc1ccccc1NC(=O)CSc1nnc2ccccn12	M1 PAM 25
Cc1ccc(NC(=O)c2ccc(Cl)c(S(=O)(=O)Nc3c(C)n(C)n(-c4ccccc4)c3=O)c2)cc1Cl	none
Nc1sccc1C(=O)NC1CC1	none (no result: M1 PAM, CHRM1 antagonist, M1 ag)
CCOC(=O)C1=CCN(S(=O)(=O)c2ccccc2Cl)C1c1ccc(C)cc1 (centres undefined)	none
O=C(c1c[nH]c(C(=O)C(Cl)(Cl)Cl)c1)c1ccc(F)cc1Cl	none
CC(=O)Nc1ccc(C(=O)N2CCCC(c3cc(C(=O)NCc4ccccc4)no3)C2)cc1 (centres undefined)	none
CC(C)c1cccc(C(C)C)c1OCCCCN1CCCC1	CHRM1 antagonist 33
c1ccc(OCCN2CCNCC2)cc1	none
O=C(CN1CCCCCC1)Nc1ccc(Oc2ccccc2)cc1	CHRM1 antagonist 42
Cc1cccc(OCCCCCn2ccnc2)c1	M1 ag 17
CCOc1ccc(NCc2cccn2-c2nnc(N3CCC(C(=O)NCCCN4CCCCC4C)CC3)s2)cc1 (centres undefined)	CHRM1 antagonist 53
Cc1cc(OCCCn2ccnc2)cc(C(C)C)c1	none
CSCCC(C(=O)NCc1ccccc1)n1c(Cc2cc(F)cc(F)c2)nc2ccccc21 (centres undefined)	none (no result: M1 PAM, CHRM1 antagonist, M1 ag)
CCN1CCN(c2ccc(NC(=O)COc3ccccc3Cl)cc2)CC1	CHRM1 antagonist 31.7
Cc1cc(C)c(CN2CCN(CCCn3ccc(NC(=O)OCc4ccccc4)nc3=O)CC2)c(C)c1	CHRM1 antagonist 42
CC1(C)CN(C2CCCCC2)C(=O)[C@H]1CC(=O)Nc1ccc(Br)cc1	none
COc1cccc(C=Cc2nccc3ccccc23)c1OC	none
Cc1cc(-n2c(C)cc(C(=O)CSc3ncnc4ccccc34)c2C)no1	CHRM1 antagonist 28.4
O=C(NNC(=O)C1CCN(S(=O)(=O)c2cccc(C(F)(F)F)c2)CC1)C1CC1	none
Cc1sc2cc(-c3cccc([N+](=O)[O-])c3)c(-c3cccc([N+](=O)[O-])c3)c[n+]2c1C	CHRM1 antagonist 32.5
